zVAD death inh – blocks zVAD induced death of L929 cells. L929 zVAD necroptosis rescue, ATP luminescence, 24 h; with zVAD 60 µM. viability rescue, % at 10 µM. 0.38% of 220,000 active. AID 1377;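 active means activation, scaled between plate controls, above about 75%, limit read from the data; inactive means activation under that limit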;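 further: 0% = zVAD with DMSO and 100% = DMSO alone without zVAD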
Dynein cargo inh – blocks dynein driven cargo transport along microtubules; 3617.4 mouse cells, GR-EGFP nuclear translocation imaging; test concentration mostly 20 µM; stimulated with dexamethasone, 1 µM; hits give low values; z-score, hits read low; 0.47% of 220,000 active;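 active means plate z-score of nuclear minus cytoplasmic receptor signal below a set negative limit, without overly bright fluorescence or cell loss, cut at about -3.5 in these data, passing the limit was not always enough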;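 further: z-score of nuclear minus cytoplasmic ring GR-EGFP intensity difference per well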
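Buffer or medium: tet-free, stripped-serum medium; reagent: dexamethasone at 1.0 µM final, 30 min; incubation: 48 h induction, 1 h compound, 30 min dex at 37 °C; measured by: formaldehyde fixation, Hoechst nuclear stain, 10x automated fluorescence imaging; read-out: nuclear-to-cytoplasmic GR-EGFP distribution per well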
Hck Nef HTS – inhibitors of human Hck kinase activated by Nef; Recombinant Hck-YEEI plus Nef, Z-Lyte FRET kinase assay; inhibition, % at 20 µM; 0.68% of 220,000 active; AID 463187;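 active means Hck-Nef kinase inhibition above about 50%, limit read from the data; inactive means inhibition below that limit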;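 further: 0% = DMSO with Hck plus Nef and 100% = Hck alone without Nef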
Autophagy mod – modulators of autophagy. MEF GFP-LC3 puncta imaging; test concentration mostly 10 µM. calls only at 10 µM (by protocol). 0.98% of 190,000 active. AID 463193;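 active means percentage of spot-positive cells more than 3 SD above its plate mean, without a fluorescence outlier flag or 80% toxicity; inconclusive means no clear call, values can overlap the other calls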;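 further: spot-positive cell cutoff set from DMSO-treated cells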
Mdm2 ligase inh – blocks human Mdm2 ubiquitin ligase activity | signal enhancement, % at 5 µM | AID 1230 | cell-based MDM2 ubiquitination luciferase reporter, 2 h; 0 = plate control, 100 = twice control, blank-subtracted | Q00987 | 0.11% of 210,000 active;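 active means signal enhancement of 30% or more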;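 further: luminescence tracks abundance of the self-degrading MDM2-luciferase fusion protein; higher signal means inhibition of MDM2 E3 ligase activity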
Target sequence (Q00987 whole entry, looked up, the tested form may be a part): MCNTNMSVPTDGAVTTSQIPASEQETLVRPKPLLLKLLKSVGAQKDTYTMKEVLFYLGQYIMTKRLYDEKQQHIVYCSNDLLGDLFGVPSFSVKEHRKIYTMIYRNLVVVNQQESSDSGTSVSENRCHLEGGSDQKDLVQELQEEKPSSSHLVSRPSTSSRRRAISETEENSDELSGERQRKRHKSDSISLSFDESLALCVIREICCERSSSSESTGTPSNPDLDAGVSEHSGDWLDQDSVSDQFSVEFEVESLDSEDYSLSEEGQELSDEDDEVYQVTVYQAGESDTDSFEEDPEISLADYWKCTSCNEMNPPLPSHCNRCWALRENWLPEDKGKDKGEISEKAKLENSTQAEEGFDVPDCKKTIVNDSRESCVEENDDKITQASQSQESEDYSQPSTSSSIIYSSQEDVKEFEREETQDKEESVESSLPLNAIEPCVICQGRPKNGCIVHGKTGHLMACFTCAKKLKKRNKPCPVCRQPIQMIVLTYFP
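System: stable MDM2–luciferase fusion reporter cells / Input: 2000 cells seeded into each well / Schedule: 4 h settle plus 2 h compound, 37 °C / Compound: single-point 5 µM / Buffer or medium: cells held in DMEM / Benchmarks: control and blank well means / Evaluation: percent signal gain over controls, blank-subtracted / Measured by: luciferase luminescence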
TNF necrop inh – inhibitors of TNF-alpha induced necroptosis in Jurkat FADD-/- cells | Jurkat FADD-/- TNF necroptosis rescue, ATP luminescence, 24 h; 0 = TNF only, 100 = no-TNF cells | activation (protection from cell death), % at 10 µM | AID 463075 | 0.068% of 220,000 active;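 active means activation, meaning protection from cell death, of at least 50% relative to plate controls; inactive means activation below 50%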;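 further: necroptosis triggered by 40 ng/mL TNF-alpha added together with compound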
Dynein confirm – dynein cargo transport inhibition, confirmation; 3617.4 GR-EGFP nuclear translocation imaging, dexamethasone-induced; 69% of 1,000 active; shares compounds with Dynein cargo inh; calls only at 20 µM;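 active means inhibition of receptor movement into the nucleus at or above a set limit in both runs, with normal cell brightness and cell count; inconclusive means limit reached in only one run, brightness and count normal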;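 further: dexamethasone at 1 µM final in well for 30 min; nuclear minus cytoplasmic GR-EGFP mean intensity difference in channel 2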
An asterisk follows results filed as active. Most compounds without a hit are left out; they make up all but 2.4% or so of the library.

Results for Cc1ccc(-c2nc(NC(=O)c3nn(C)cc3[N+](=O)[O-])sc2C)cc1 ?
zVAD death inh: 22; Dynein cargo inh: -3.8*; Hck Nef HTS: 3; Autophagy mod: active; Mdm2 ligase inh: -10; TNF necrop inh: -16; Dynein confirm: active

How did COc1cc(/C=C(/C(=O)c2cccs2)c2nc3ccccc3[nH]2)cc(OC)c1O do in these assays?
zVAD death inh: 64; Dynein cargo inh: -4.6*; Hck Nef HTS: -1; Autophagy mod: active; Mdm2 ligase inh: -13; TNF necrop inh: -14; Dynein confirm: active

What do the screens show for `CC(=O)Nc1c([N+](=O)[O-])cc(C)c(Cl)c1[N+](=O)[O-]`?
zVAD death inh: 2; Dynein cargo inh: -5.8*; Hck Nef HTS: 22; Autophagy mod: inactive; Mdm2 ligase inh: 4; TNF necrop inh: 4; Dynein confirm: active

Results for O=c1[nH]c(CSc2nc(-c3ccccc3)cs2)nc2ccccc12 ?
zVAD death inh: 1; Dynein cargo inh: 0.019; Hck Nef HTS: 4; Autophagy mod: inactive; Mdm2 ligase inh: 2; TNF necrop inh: 2

How did Cc1cccn2c(=O)c3cc(C#N)c(=NC(=O)c4ccco4)n(Cc4ccco4)c3nc12 do in these assays?
zVAD death inh: 0; Dynein cargo inh: 0.7; Hck Nef HTS: 23; Mdm2 ligase inh: -10; TNF necrop inh: -7

How did CC(C)(C)OC(=O)N/N=C/c1cccn1-c1ccc([N+](=O)[O-])cc1 do in these assays?
zVAD death inh: 2; Dynein cargo inh: -0.11; Hck Nef HTS: 20; Mdm2 ligase inh: -10; TNF necrop inh: 2

How did Cc1ccc(S(=O)(=O)N[C@@H](Cc2ccccc2)C(=O)CCl)cc1 do in these assays?
zVAD death inh: 6; Dynein cargo inh: -4.5*; Hck Nef HTS: 17; Autophagy mod: inactive; TNF necrop inh: -18; Dynein confirm: inactive

How did CC(=O)C1=C(C)Nc2ncnn2C1c1ccccc1OCc1ccccc1 (configuration not stated) do in these assays?
zVAD death inh: 0; Dynein cargo inh: -0.56; Hck Nef HTS: 10; Autophagy mod: inactive; Mdm2 ligase inh: 21; TNF necrop inh: -2

What do the screens show for `O=C(NNC(=O)c1ccc([N+](=O)[O-])cc1)NC1CCCCC1`?
zVAD death inh: 6; Dynein cargo inh: -0.27; Hck Nef HTS: 6; Mdm2 ligase inh: -10; TNF necrop inh: -1

How did COc1ccccc1-n1c(SCC(=O)Nc2ccc(F)cc2)nc2c(c1=O)SCC2 do in these assays?
zVAD death inh: -1; Dynein cargo inh: 1.8; Hck Nef HTS: -7; Autophagy mod: inactive; Mdm2 ligase inh: -26; TNF necrop inh: 4

Results for Cc1cc(C)c2c(=O)n(CC(=O)NC3CCCC3)sc2n1 ?
zVAD death inh: 1; Dynein cargo inh: -4.2*; Hck Nef HTS: -141; Mdm2 ligase inh: 0; TNF necrop inh: -7; Dynein confirm: active

How did Cc1ccc(C)c(C(=O)Cn2ncc(Cl)c(Cl)c2=O)c1 do in these assays?
zVAD death inh: 54; Dynein cargo inh: -4.7*; Hck Nef HTS: -22; Autophagy mod: inactive; Mdm2 ligase inh: -19; TNF necrop inh: -14; Dynein confirm: inconclusive

What do the screens show for `COc1cc(C2Nn3c(nnc3-c3ccccc3OC)S2)ccc1O` (configuration not stated)?
zVAD death inh: 1; Dynein cargo inh: -0.68; Hck Nef HTS: 11; Autophagy mod: inactive; Mdm2 ligase inh: 10; TNF necrop inh: -2

What do the screens show for `CC1CC(C)(C)Nc2ccc(N=O)cc21` (configuration not stated)?
zVAD death inh: 62; Dynein cargo inh: -4*; Hck Nef HTS: -3; Autophagy mod: active; Mdm2 ligase inh: -4; TNF necrop inh: -12; Dynein confirm: active

Results for COc1ccccc1-c1cc(C(F)(F)F)nc(S(=O)(=O)CCCC(=O)N2CCCCC2C)n1 (configuration not stated) ?
zVAD death inh: 49; Dynein cargo inh: -5.8*; Hck Nef HTS: 2; Autophagy mod: inactive; Mdm2 ligase inh: -4; TNF necrop inh: -13; Dynein confirm: inconclusive

Results for CCN(CC)c1ccc2cc(S(=O)(=O)c3ccc(Cl)cc3)c(=O)oc2c1 ?
Dynein cargo inh: -0.091; Hck Nef HTS: 6; Autophagy mod: inactive; TNF necrop inh: 1

What do the screens show for `c1cncc(-c2nc(-c3ccco3)cs2)c1`?
zVAD death inh: 1; Dynein cargo inh: -4.5*; Hck Nef HTS: 2; Autophagy mod: inactive; Mdm2 ligase inh: -5; TNF necrop inh: -1; Dynein confirm: inactive

What do the screens show for `O=S1(=O)C=C(Sc2nc3ccccc3s2)c2ccccc21`?
zVAD death inh: 1; Dynein cargo inh: -4.1*; Hck Nef HTS: 7; Autophagy mod: active; Mdm2 ligase inh: 52*; TNF necrop inh: -2; Dynein confirm: active

Results for Cc1cccc(Cn2ncc(Cl)c(Cl)c2=O)c1 ?
zVAD death inh: 17; Dynein cargo inh: -4.3*; Hck Nef HTS: 1; Autophagy mod: inactive; Mdm2 ligase inh: -15; TNF necrop inh: -11; Dynein confirm: active

How did Cc1ccc(-c2csc3ncnc(Sc4nnc(CN5CCCCCC5=O)o4)c23)cc1 do in these assays?
zVAD death inh: 68; Dynein cargo inh: -3.8*; Hck Nef HTS: 6; Autophagy mod: active; Mdm2 ligase inh: -10; TNF necrop inh: -11; Dynein confirm: active

How did Cc1cc(C=C2C(=O)c3ccccc3C2=O)c(C)n1-c1ccccc1 do in these assays?
zVAD death inh: 1; Dynein cargo inh: 0.12; Hck Nef HTS: -1; Autophagy mod: inactive; Mdm2 ligase inh: -80; TNF necrop inh: -13

Results for CCCCCCC(=O)N(O)C1CC(=O)N(c2ccc(Cl)cc2)C1=O (configuration not stated) ?
zVAD death inh: -1; Dynein cargo inh: -5.1*; Hck Nef HTS: -31; Mdm2 ligase inh: 9; TNF necrop inh: -8; Dynein confirm: active

How did COc1ccc(-c2csc3ncnc(Cl)c23)cc1 do in these assays?
zVAD death inh: 32; Dynein cargo inh: -4.1*; Hck Nef HTS: 17; Autophagy mod: inactive; Mdm2 ligase inh: -20; TNF necrop inh: -10; Dynein confirm: inactive

What do the screens show for `Cn1c(=O)c(Nc2ccc(Cl)cc2)c2c3c(cccc31)C(=O)c1ccccc1-2`?
zVAD death inh: -1; Dynein cargo inh: -4.3; Hck Nef HTS: 2; Autophagy mod: active; Mdm2 ligase inh: -1; TNF necrop inh: -2; Dynein confirm: active

Screening results: PubChem, several laboratories
